Screens: PubChem, Sanford-Burnham Center for Chemical Genomics
SKN-1 inh: suppressors of acrylamide-induced Pgst-4::GFP reporter in worms, primary screen, SKN-1 inhibitor project, whole organism, uHTS, GFP/RFP fluorescence ratio, strain VP596; hit rate 0.49% among 360,000; inhibition, % at 21.8 µM; C. elegans VP596 Pgst-4::GFP/RFP ratio, 24 h; AID 624304, 2012;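 active = interference check ratio from 0.5 to 1.5 plus GFP to RFP signal ratio inhibition reaching or exceeding a fixed threshold, cut at about 30% in these data, passing the limit was not always enough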
NRP1-CendR mod: modulators of CendR peptide binding to NRP-1, primary screen, biochemical, fluorescence polarization, uHTS | Neuropilin-1 (Homo sapiens), O14786 | FAM-RPARPAR peptide binding to NRP-1 | inhibition, % at 25 µM | hit rate 0.85% among 360,000 | AID 602438, 2012;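 active = inhibition or corrected inhibition above about 18%, plus a signal ratio from 0.5 to 1.5, limit read from the data, passing the limit was not always enough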
Target sequence (O14786 whole entry, looked up): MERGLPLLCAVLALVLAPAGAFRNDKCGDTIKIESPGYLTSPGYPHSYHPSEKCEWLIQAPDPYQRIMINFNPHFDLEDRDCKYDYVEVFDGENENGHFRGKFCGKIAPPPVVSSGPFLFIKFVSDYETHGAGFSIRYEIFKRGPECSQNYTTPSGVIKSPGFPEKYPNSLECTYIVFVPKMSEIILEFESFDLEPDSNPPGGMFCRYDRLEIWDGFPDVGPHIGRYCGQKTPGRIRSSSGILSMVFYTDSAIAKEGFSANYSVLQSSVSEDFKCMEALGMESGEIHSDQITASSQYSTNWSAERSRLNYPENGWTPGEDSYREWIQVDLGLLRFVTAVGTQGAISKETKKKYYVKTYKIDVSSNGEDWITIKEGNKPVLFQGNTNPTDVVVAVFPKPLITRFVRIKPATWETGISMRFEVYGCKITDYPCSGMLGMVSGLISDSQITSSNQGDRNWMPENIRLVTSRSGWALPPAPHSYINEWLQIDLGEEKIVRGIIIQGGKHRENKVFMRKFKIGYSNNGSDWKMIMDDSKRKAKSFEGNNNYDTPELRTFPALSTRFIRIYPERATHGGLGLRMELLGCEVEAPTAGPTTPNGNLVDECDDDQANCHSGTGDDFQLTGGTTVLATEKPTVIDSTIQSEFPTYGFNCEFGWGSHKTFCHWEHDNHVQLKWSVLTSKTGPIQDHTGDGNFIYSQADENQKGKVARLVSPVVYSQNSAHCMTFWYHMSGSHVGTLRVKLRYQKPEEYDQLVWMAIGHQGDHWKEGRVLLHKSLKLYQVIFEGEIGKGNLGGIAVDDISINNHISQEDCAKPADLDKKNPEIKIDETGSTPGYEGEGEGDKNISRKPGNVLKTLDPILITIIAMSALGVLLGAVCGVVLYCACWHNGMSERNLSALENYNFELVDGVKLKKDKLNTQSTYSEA
hiPSC survival: enhancers of single-cell hiPSC survival, primary screen, ATPlite luminescence | 100% = ROCK inhibitor wells, 0% = DMSO | survival enhancement, % at 20 µM | hit rate 0.044% among 360,000 | AID 602274, 2012; in the data active = survival enhancement above about 18%;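 also: cells exposed to compounds for 16 hours before the ATP read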
MT1-MMP act inh: blockers of MT1-MMP proenzyme processing, primary screen, HT1080 RFP-PRO-GFP cells, GFP/RFP fluorescence; Matrix metalloproteinase-14 (Homo sapiens), P50281; hit rate 0.061% among 360,000; GFP/RFP ratio fluorescence, overnight; percent of plate control window, DMSO zero; GFP/RFP ratio change, % at 20 µM; AID 651647, 2012;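 active = GFP/RFP ratio change of at least 30% with cell ATP level not reduced by more than half and red fluorescence within 50% of control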
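Assay system: HT1080 cells carrying an RFP-PRO-GFP reporter | Dosing: Single dose of 20 µM compound, 1% DMSO final | Incubation: Cells overnight before dosing, compound overnight, 37 °C, 5% CO2 | Evaluation: GFP/RFP fluorescence ratio | Control set: DMSO and RFP-L50D-GFP cell wells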
* hit, by the source's call. A selection: hits, their analogues and other compounds. The true share with any hit is near 1.4%.

SMILES	SKN-1 inh	NRP1-CendR mod	hiPSC survival	MT1-MMP act inh
CSC(=CC(=O)c1ccc(F)cc1)SC	-8	8	2	-1
N#Cc1c(-c2ccco2)nc(NCC2CCCO2)[nH]c1=O (stereo not drawn)	6	27*	0	11
CCN(CC)S(=O)(=O)c1cccc(C(=O)N[C@H](C(=O)NNC(=O)c2ccccc2)C(C)C)c1	-11	0	1	-1
Cc1ccc(S(=O)(=O)N2CCOCC2)cc1NC(=O)COC(=O)Cc1ccc(Cl)cc1	-2	7	0	3
CC(=O)N1CC(C)Sc2ccc(S(=O)(=O)NCc3ccccc3Cl)cc21 (stereo not drawn)	2	8	0	-3
Cc1ccccc1OCCC(=O)OCC(=O)NNC(=O)c1cccs1	10	10	0	0
COc1cc(Cn2nnc3ccccc32)cc(Br)c1O	9	23*	0	-4
O=C(O)CSCC(=O)Nc1ccc(S(=O)(=O)N2CCCCC2)cc1	26	4	0	-6
Cc1ccc(-c2oc3ccccc3c(=O)c2OCC(=O)O)cc1	-3	19*	-2	-3
CCCCCCn1cc(CN2CC(N(C)C)CS2(=O)=O)nn1 (stereo not drawn)	3	4	0	-1
CCOC(=O)c1c2c3c(cccc3n(C)c1=O)C(=O)c1ccccc1-2	1	25	0	-13
O=C(CNC(=S)N(CCCN1CCOCC1)Cc1cccs1)NCc1ccccc1	2	34*	0	-2
O=C(NCCc1ccccc1)C1CCC(Cn2c(=O)c3ccccc3n(Cc3cccc(Cl)c3)c2=O)CC1 (stereo not drawn)	1	4	0	-9
c1ccc2nc(-c3nc4ccccc4o3)ccc2c1	80*	-14	-4	-10
CCCCCOc1ccc(/C=c2\sc3nc(=O)c(-c4ccccc4)nn3c2=O)cc1OC	-24	-24	0	-4
CC(=O)NC1CCN(CC(=O)Nc2cccc([N+](=O)[O-])c2)CC1	-3	-8	1	1
CCn1c(NC)cc(=O)n(C)c1=O	-5	21*	-2	5
O=C(Nc1ccc(N2CCN(c3ccccc3)CC2)c(F)c1)C1CC1	-3	4	0	1
CC(c1nnc(SCC(=O)Nc2cccnc2Cl)n1Cc1ccccc1)N(C)C (stereo not drawn)	-4	-4	-4	-6
O=C(Nc1ccc(C(=O)N2CCCCC2)cc1)c1cccs1	8	-7	0	-1
COc1cccc(C(=O)Nc2nc3c(s2)CN(C)CC3)c1	5	-79	-2	-4
O=C1c2cccc3cc([N+](=O)[O-])cc(c23)C(=O)N1CCN1CCCC1	4	30*	0	-46
COc1cccc(NS(=O)(=O)c2ccc(C)c(C(=O)N3CCCCC3)c2)c1	8	20*	0	0
CC(C)(C)OC(=O)C[C@H]1C/C=C\C[C@@H](CC(=O)NCCO)C(=O)NC[C@@H](c2ccccc2)OC1=O	6	20*	1	0
CCC(=O)Nn1c(C)nnc1C	-4	-12	0	-2
SMILES	SKN-1 inh	NRP1-CendR mod	hiPSC survival	MT1-MMP act inh
Cc1c(Cl)c(C(F)(F)F)nn1CC(=O)N1CCSCC1	-1	48*	-2	2
CN(C)C(=S)Oc1ccccc1-c1ccccc1OC(=S)N(C)C	-1	17	-1	-1
CCc1ccccc1NC(=O)NNC(=O)c1ccc2ccccc2c1O	9	3	0	2
Cc1ccc(SC(C)C(=O)O/N=C(\N)c2ccncc2)cc1 (stereo not drawn)	4	-3	0	1
COc1ccc(N/N=C(/C#N)S(=O)(=O)c2nsc(C)c2C#N)cc1	-1	2	0	-8
O=C(CSc1nnc(NC(=O)C2CC2)s1)Nc1ccc(F)cc1	-20	-14	0	2
CN(C)S(=O)(=O)c1ccc(Cl)c(NC(=O)COC(=O)CN2C(=O)C3CCCCC3C2=O)c1 (stereo not drawn)	-7	1	0	-4
O=C(c1cccc(S(=O)(=O)N2CCOCC2)c1)N(Cc1ccc(F)cc1)Cc1ccco1	-9	4	-1	-1
O=C(/C=C/c1ccco1)Nc1nc(-c2ccccc2)cs1	51*	-1	-1	1
Cc1cc(N2CCCC2)ccc1/C=C1\NC(=S)N(C)C1=O	43*	-42	1	-93
COCCN(C(=O)COC(=O)/C=C/c1ccc(SC)cc1)c1c(N)n(Cc2ccccc2)c(=O)[nH]c1=O	-15	8	0	-3
COc1ccc(C(=O)Nc2cccc(OC(=O)c3ccc(C)c(C)c3)c2)cc1	42*	-8	-2	0
COc1cccc(C(=O)NC2CCN(CC(=O)NCc3ccccc3F)CC2)c1	8	-8	0	0
O=C(CC1Sc2ccccc2NC1=O)NNc1cc(Cl)ccc1Cl (stereo not drawn)	40*	-6	6	2
Cn1cccc1/C=C1\SC(=S)N(NC(=O)c2ccccc2)C1=O	38*	-61	2	-7
Clc1ccc(-c2csc(-c3ccno3)n2)cc1	13	5	0	-4
COC/C=C/C1=CC2=CC(=O)C(C)(OC(=O)c3cnc4ccccc4n3)C(=O)C2=CN1CCN1CCOCC1 (stereo not drawn)	14	8	-1	5
CC(=O)CSc1nnc(-c2ccc(S(=O)(=O)N3CCCC3)cc2)n1C	1	25*	0	2
Cc1c(CN2CCN(CC(C)(C)C)C(CCO)C2)[nH]c2ccccc12 (stereo not drawn)	0	0	0	-7
Cc1cccc(CSc2nnc(-c3cnccn3)n2C)c1	9	38*	0	3
COc1ccc(-c2ccc3c(=O)cc(-c4ccsc4)oc3c2)cn1	47*	-209	0	-3
CC(C)N(C(C)C)S(=O)(=O)c1ccc(N2CCc3ccccc3C2)nc1	3	30*	0	1
CC(C)OC(=O)CSc1nc2cc3c(cc2cc1C#N)OCO3	34*	2	2	-2
CS(=O)(=O)N1CCN(C(=O)c2csc3ccccc23)CC1	8	-5	-3	2
CCN(CC)CCN1C(=O)c2cccc3cc(N)cc(c23)C1=O	-23	60	0	-37
SMILES	SKN-1 inh	NRP1-CendR mod	hiPSC survival	MT1-MMP act inh
Cc1ccc(C(=O)N/C(=C\c2ccc(-c3ccccc3[N+](=O)[O-])o2)C(=O)NCCCN2CCOCC2)cc1	-2	26*	0	-2
CCN(Cc1nc2ccccc2c(=O)[nH]1)C(=O)C1CC(=O)N(c2cccc3ccccc23)C1 (stereo not drawn)	-5	-8	0	-1
O=C(O)CCSc1nnc(COc2ccc(Cl)cc2)n1-c1ccccc1	1	9	0	-1
Cc1ccc(NS(=O)(=O)c2ccc(NC(=O)c3ccc(-c4ccccc4)cc3)cc2)c(C)c1	-4	-6	-2	-1
COc1ccc(Nc2ccc(OC)cc2)cc1	47	22	-1	38*
CNc1nc(-c2ccc3c(c2)CCN3C(=O)c2ccccc2F)cs1	20	24*	-3	-3
